Kir21 block: inhibitors of mouse Kir2.1 inward-rectifier potassium channel. Inward rectifier potassium channel 2 (Mus musculus), P35561. HEK293-Kir2.1, FluxOR thallium flux fluorescence; active compounds read low. B-score at 10 µM. 310,000 tested, 0.85% active. AID 1672, 2009;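 active = fluorescence ratio B-score at or below minus 3 SD of library scores, with starting-brightness B-score within 2 SD, cut at about -4.2 in these data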;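 note: channel flux triggered by added potassium and thallium sulfate stimulus; B-score of peak minus minimum fluorescence over baseline after thallium stimulus; more negative B-score means stronger Kir2.1 block with less thallium influx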
Target sequence (P35561 whole entry, looked up): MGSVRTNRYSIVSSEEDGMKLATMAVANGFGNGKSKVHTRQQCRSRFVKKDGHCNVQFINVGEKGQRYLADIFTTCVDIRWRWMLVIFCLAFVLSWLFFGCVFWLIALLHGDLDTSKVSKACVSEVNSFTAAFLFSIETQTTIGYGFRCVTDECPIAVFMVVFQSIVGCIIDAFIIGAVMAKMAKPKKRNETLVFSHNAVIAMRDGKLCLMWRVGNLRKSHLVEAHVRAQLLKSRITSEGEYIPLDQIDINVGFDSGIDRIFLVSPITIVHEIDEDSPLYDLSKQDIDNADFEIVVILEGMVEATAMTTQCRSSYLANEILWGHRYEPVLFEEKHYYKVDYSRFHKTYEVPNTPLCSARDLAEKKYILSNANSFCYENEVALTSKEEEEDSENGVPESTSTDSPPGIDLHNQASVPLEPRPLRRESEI
KCNQ1 act: potentiators or activators of KCNQ1 channel, primary screen, cell-based, thallium flux, high-throughput; CHO-K1 KCNQ1, thallium flux FluxOR fluorescence; active compounds read high; B-score at 10 µM; 310,000 tested, 0.35% active; AID 2648, 2010;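 active = fluorescence ratio B-score, a plate-corrected score, at least three library SD, with initial intensity B-score within 5 SD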
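Doses: Single concentration per compound, DMSO matched to controls | Test system: KCNQ1-transfected CHO-K1 cells | Timing: 90 min dye loading and 20 min compound exposure, both at room temperature | Measured by: Kinetic FluxOR thallium fluorescence, 10-s 1-Hz baseline, 110-s post-stimulus read | Medium: Assay buffer with matched DMSO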
KCNK9 block: KCNK9 potassium channel inhibitors, primary screen, HEK293 cells, thallium flux | Potassium channel subfamily K member 9 (Homo sapiens), Q9NPC2 | 310,000 tested, 1.2% active | AID 488922, 2010 | B-score at 10 µM | FluxOR thallium flux fluorescence; active compounds read low;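 active = ratio B-score over 3 SD below the library mean, with starting fluorescence within 5 SD of its mean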;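 note: negative B-score means less thallium flux so channel inhibition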
KCNK3 block: human KCNK3 channel inhibitors, primary screen, CHO cells, FluxOR thallium flux, B-score; Potassium channel subfamily K member 3 (Homo sapiens), O14649; FluxOR fluorescence; active compounds read low; B-score at 10 µM; 340,000 tested, 0.84% active; AID 602410, 2012;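 active = B-score under library mean minus 4 SD, starting fluorescence ratio at most library mean plus 5 SD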;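 note: more negative B-score means stronger inhibition of thallium flux through KCNK3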
Target sequence (O14649 whole entry, looked up): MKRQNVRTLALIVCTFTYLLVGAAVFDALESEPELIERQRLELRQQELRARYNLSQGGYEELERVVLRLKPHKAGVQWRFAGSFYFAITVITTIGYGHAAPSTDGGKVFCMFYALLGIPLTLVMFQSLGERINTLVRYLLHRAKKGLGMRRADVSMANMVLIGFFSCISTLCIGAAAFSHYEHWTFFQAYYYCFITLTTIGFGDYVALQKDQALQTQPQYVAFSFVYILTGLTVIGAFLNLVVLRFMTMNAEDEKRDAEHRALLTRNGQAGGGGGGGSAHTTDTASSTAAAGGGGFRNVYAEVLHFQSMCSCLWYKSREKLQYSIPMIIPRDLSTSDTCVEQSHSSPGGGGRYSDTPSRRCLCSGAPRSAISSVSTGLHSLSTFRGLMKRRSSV
hERG protect: hERG rescue from dofetilide block, primary screen, cell-based, CHO-hERG, FluxOR thallium flux, dofetilide IC70. Voltage-gated inwardly rectifying potassium channel KCNH2 (Homo sapiens), Q12809. dofetilide IC70 present. activation (rescue from dofetilide block), less the hit threshold, % at 10 µM. 310,000 tested, 0.51% active;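 active = activation above the mean of controls blocked by dofetilide plus 5 SD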;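 note: thallium influx through hERG after potassium depolarization seen as dye fluorescence rise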
KCNQ1 inh: inhibitors of human KCNQ1 channel, primary screen, cell-based, thallium flux, high-throughput; Potassium voltage-gated channel subfamily KQT member 1 (Homo sapiens), P51787; CHO-K1 KCNQ1, FluxOR thallium flux fluorescence; active compounds read high; B-score at 10 µM; 310,000 tested, 1.3% active; AID 2642, 2010;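 active = compounds whose thallium flux B-score, printed positive for inhibition, exceeds three library SD while starting fluorescence stays within three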;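 note: channel opened by potassium depolarization with thallium stimulus after 20 min compound exposure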
KCNQ1 inh valid: KCNQ1 potassium channel inhibitors, confirmation, cell-based, Tl flux, duplicate; inhibition, % at 10 µM; AID 588353, 2011; KCNQ1 cell line, FluxOR thallium flux fluorescence; 1,600 tested, 93% active; shares compounds with KCNQ1 inh;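 active = primary screen active, with duplicate mean exceeding buffer control mean plus 3 SD of buffer wells, cut at about 28% in these data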;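 note: 0% = buffer control ratio and 100% = XE991 inhibitor control ratio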
CHO Tl flux: thallium flux effects in parental CHO cells, counter-screen for KCNQ1 inhibitor project, cell-based, Tl flux. shares compounds with KCNQ1 inh. parental CHO-K1, FluxOR thallium flux fluorescence ratio; active compounds read low; zero means no signal rise above baseline. fluorescence ratio (Tl flux) at 10 µM. 1,600 tested, 21% active;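 active = mean of duplicate thallium-flux fluorescence ratios in parental host cells more than 5 SD below the buffer control mean, cut at about 0.38 in these data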;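 note: ratio is peak minus minimum fluorescence divided by baseline fluorescence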
KCNQ1 APC inh: KCNQ1 channel inhibitors, confirmation, orthogonal assay, cell-based, automated electrophysiology | shares compounds with KCNQ1 inh | KCNQ1-CHO cells, automated patch clamp current | calls only at 10 µM | 490 tested, 20% active;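 active = KCNQ1 current drop exceeding 3 SD of negative control wells, seen in both duplicate runs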;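 note: steady state current during a 2 s step from -80 to +40 mV; negative values mean current inhibition and positive values mean potentiation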
KCNQ2 spec: KCNQ2 channel inhibition, selectivity assay for KCNQ1 inhibitor project, cell-based. shares compounds with KCNQ1 inh. KCNQ2 cells, FluxOR thallium flux fluorescence. inhibition, % at 10 µM. 1,600 tested, 71% active. AID 651746, 2012;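 active = mean percent inhibition of the KCNQ2 thallium signal more than 5 SD above the buffer-only control wells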;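 note: KCNQ2 expressed in CHO cells; 0% = buffer control wells and 100% = XE-991 inhibitor control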
KCNQ1 KCNE1 spec: KCNQ1/KCNE1 channel inhibition, selectivity assay for KCNQ1 inhibitor project, CHO-K1 cells, thallium flux, FluxOR. 1,600 tested, 77% active. inhibition, % at 10 µM. FluxOR thallium flux fluorescence. shares compounds with KCNQ1 inh. AID 652147, 2013;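 active = mean percent inhibition of duplicate wells above the buffer-only control mean plus 3 SD of those controls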;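 note: 0% = buffer only wells and 100% = XE-991 inhibitor control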
KCNK9 inh conf: KCNK9 potassium channel inhibitors, confirmation, HEK293 cells, thallium flux, duplicate; 4,900 tested, 43% active; inhibition, % at 10 µM; FluxOR thallium flux fluorescence; shares compounds with KCNK9 block; AID 492992, 2010;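 active = thallium signal inhibited by more than 5 SD of the compound-free buffer control wells, on both duplicate plates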;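 note: 0% = assay buffer control wells without compound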
Kir2-1 spec: mouse Kir2.1 channel inhibition, confirmation, selectivity assay for KCNK9 modulator project, cell-based, HEK293, thallium flux. shares compounds with KCNK9 block. inhibition, % at 10 µM. Kir2.1 cells, FluxOR thallium flux fluorescence. 4,900 tested, 4% active. AID 492993, 2010;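 active = thallium signal drop more than 5 SD beyond the mean of the no-compound control wells, seen in both duplicate plates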;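 note: signal is fluorescence rise after thallium addition divided by baseline fluorescence; plate controls were assay buffer only for no effect and full block by chlorpromazine control for full effect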
KCNK9 uninduced: thallium flux in non-induced HEK293 cells, confirmation, counter-screen for KCNK9 inhibitor project, cell-based, second counter screen, non-induced KCNK9-HEK293; shares compounds with KCNK9 block; FluxOR thallium flux; inhibition, % at 10 µM; 4,900 tested, 40% active; AID 492997, 2010;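 active = thallium signal drop beyond 5 SD of the untreated control mean, on both duplicate plates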;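 note: plate controls were buffer only IC0 wells for no effect and SID17386958 at its maximal inhibitory level for full effect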
KCNK3 confirm: retest of human KCNK3 channel inhibitors, confirmation, CHO cells, FluxOR thallium flux, triplicate | shares compounds with KCNK3 block | FluxOR fluorescence; 0% buffer, 100% carvedilol maximal block | ratio percent of control, % at 10 µM | 2,400 tested, 99% active | AID 651638, 2012;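 active = ratio percent of control, averaged over triplicates, above buffer control mean plus 5 SD, cut at about 64% in these data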;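 note: ratio is the fluorescence rise from min to max over baseline after thallium stimulus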
KCNK3 uninduced: thallium flux inhibition in non-induced cells, primary screen, counter-screen for KCNK3 inhibitor project, cell-based, non-induced KCNK3 line, FluxOR thallium, triplicate. non-induced KCNK3 parental cells; active compounds read low. 2,400 tested, 40% active. thallium flux ratio (lower = more inhibition) at 10 µM. shares compounds with KCNK3 block;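 active = thallium flux ratio, averaged over three wells, more than 5 SD below the buffer control mean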;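 note: host cells are CHO cells without KCNK3 induction; ratio is peak minus trough fluorescence over baseline then normalized to buffer controls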
The depositor's hits bear a star; i = inactive; . = no result shown; + = active, no number. In the library only some 3.7% were active in any assay of this set; here they are far more common.

SMILES | Kir21 block | KCNQ1 act | KCNK9 block | KCNK3 block | hERG protect | KCNQ1 inh | KCNQ1 inh valid | CHO Tl flux | KCNQ1 APC inh | KCNQ2 spec | KCNQ1 KCNE1 spec | KCNK3 confirm | KCNK3 uninduced | others
O=C(Nc1ccncc1)c1ccc(Cl)c(S(=O)(=O)N2CCc3ccccc32)c1 | -0.83 | i | i | -10.4* | -28.3 | 10* | 134.5* | 0.294* | . | 94.0%* | 134.0%* | 136.0* | 0.158*
Clc1ccc(/C=C/c2nc3ccccc3[nH]2)c(Cl)c1 | 0.03 | i | i | -11.1* | -17.4 | 14* | 112.5* | 0.322* | . | 107.3%* | 76.0%* | 115.0* | 0.1*
O=C(NCc1cccc(Cl)c1)c1cc(COc2ccc3ncccc3c2)on1 | -0.11 | i | i | -13.2* | -11.9 | 13* | 93.0* | 0.333* | . | 99.7%* | + | 126.0* | i
Cc1ccn2cc(-c3cccc(NC(=O)c4cccs4)c3)nc2c1 | -0.61 | i | i | -11.1* | -24.2 | 8* | 57.5* | 0.435 | . | i | 82.0%* | 96.0* | i
COc1ccc(Cl)cc1C(=O)Nc1ccccc1N1CCCCC1 | -0.43 | i | -8.86* | -8.94* | -12.1 | 7* | 103.0* | 0.413 | i | 98.7%* | 146.5%* | 106.7* | i | KCNK9 inh conf=49.5%*;Kir2-1 spec=i;KCNK9 uninduced=45.5%*
Cn1c(N2CCN(C(c3ccccc3)c3ccccc3)CC2)nc2ccccc21 | 0.69 | i | -14.2* | -12.7* | -14.9 | 12* | 142.5* | 0.385 | i | 142.3%* | + | 117.0* | 0.157* | KCNK9 inh conf=83.5%*;Kir2-1 spec=i;KCNK9 uninduced=i
CC(=O)Nc1ccc(NC(=O)CSc2nnc(NC(=O)c3ccc(Br)o3)s2)cc1 | -0.12 | i | i | i | -10.8 | i | . | . | . | . | . | . | .
Cc1cc2occ(CC(=O)NNC(=O)c3ccccc3)c2cc1C | 3.01 | i | i | i | -8.8 | i | . | . | . | . | . | . | .
CCOC(=O)c1ccccc1NC(=O)c1ccc(F)cc1 | -0.09 | i | i | i | -3.5 | i | . | . | . | . | . | . | .
CC(C)COc1cccc(-c2cc(C(=O)N/N=C/c3ccncc3)c3ccccc3n2)c1 | -1.06 | i | i | -10.1* | -11.5 | 14* | 182.5* | 0.298* | . | 125.3%* | + | 118.3* | 0.0963*
Fc1ccc(C2c3[nH]c4ccccc4c3CCN2Cc2cccn2-c2ncccn2)cc1 (stereo not drawn) | 0.01 | i | -7.81* | -14* | -21.7 | 6* | 83.5* | 0.44 | . | 72.0%* | 97.0%* | 121.3* | 0.152*
COc1ccc(-c2cc(-c3nnc(COC(=O)C4CC4)o3)c3ccccc3n2)cc1OC | 0.88 | i | i | i | -8.7 | i | . | . | . | . | . | . | .
CC(NC(=O)c1ccccc1Cl)C(=O)N1CCN(Cc2ccc3c(c2)OCO3)CC1 (stereo not drawn) | . | . | . | i | . | . | . | . | . | . | . | . | .
Cn1c(=O)c2c(SCC(=O)Nc3ccc4c(c3)OCCO4)nc(CC(C)(C)C)nc2n(C)c1=O | 1.4 | i | i | i | -8.1 | i | . | . | . | . | . | . | . | KCNK9 inh conf=i;Kir2-1 spec=i;KCNK9 uninduced=i
Cc1csc2c(N3CCN(C(=O)c4ccc(C(C)(C)C)cc4)CC3)ncnc12 | 0.09 | i | i | -9.77* | -21.4 | 9* | 138.5* | 0.304* | . | 137.3%* | 169.5%* | 130.0* | i
Cc1ccc(C(=O)c2c(NC(=O)c3ccccc3C)sc(C)c2C)cc1 | -0.29 | i | i | i | -10.3 | i | . | . | . | . | . | . | . | KCNK9 inh conf=i;Kir2-1 spec=i;KCNK9 uninduced=i
CCOc1cccc(/C=N/NC(=O)c2cc(C3CC3)[nH]n2)c1O | 0.28 | i | i | i | -9.0 | i | . | . | . | . | . | . | .
COc1ccc(-c2csc(N(CC(C)C)C(=O)c3ccco3)n2)cc1 | 1.17 | i | i | -9.86* | -4.3 | 7* | 107.0* | 0.405 | + | 80.0%* | 139.0%* | 161.7* | 0.0733*
Cc1ccc(S(=O)(=O)N2CCN(C(=O)[C@H](Cc3ccccc3)NC(=O)c3ccco3)CC2)cc1C | . | . | . | i | . | . | . | . | . | . | . | . | .

Assay outcomes deposited in PubChem by Johns Hopkins Ion Channel Center.
